What was measured:
[1] = folding enthalpy; higher = less favourable; fluorescence melt of hairpins on a sequencing array, two-state fit; conditions: sodium 0.088 M
Method in brief: (§1)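 Melting temperature and folding enthalpy were derived from bootstrapped two-state fits. The fitted temperatures were raised by 9.35 °C to agree with UV melts, and four replicates were combined by inverse variance. The underlying data were Cy3 fluorescence images of library hairpins, with annealed Cy3 and quencher oligos, on a sequenced MiSeq flow cell in 50 mM Na-HEPES pH 8.0, 25 mM NaCl, taken in 2.5 °C steps up to 60 °C, normalised to pre-quench Cy3 and to control constructs.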

[2] = melting temperature; fluorescence melt of hairpins on a sequencing array, two-state fit, raised by 9.35 °C to match UV melts; conditions: sodium 0.088 M
Method in brief: as §1

| Sequence | folding enthalpy [1] [kcal/mol] | Tm [2] [°C] |
| --- | --- | --- |
| GACCACGAAAGTGACGTC ((((((....)))..))) | -16.5 | 37.5 |
| GACCACGAAAGTGTAGTC ((((((....)))..))) | -18.6 | 41.1 |
| GACCACGAAAGTGTTGTC ((((((....)))..))) | -18.7 | 34.4 |
| GACCACGGAAACACGGTC ((((..(....)..)))) | -30.3 | 35.3 |
| GACCAGCGAAAGCTTGTC (((.(((....))).))) | -24 | 47.8 |
| GACCAGGGAAACCTGGTC (((((((....))))))) | -34.4 | 67.5 |
| GACCATGAAAATGGTC ((((((....)))))) | -36.9 | 61.8 |
| GACCCACGAAAGTGTGTC (((.(((....))).))) | -27.4 | 48.9 |
| GACCCAGGAAACCGGGTC (((((.(....).))))) | -32.8 | 52.9 |
| GACCCCGAAAGGGACGTC ((((((....)))..))) | -17 | 40.4 |
| GACCCCGAAAGGGCGGTC ((((((....)))..))) | -17.2 | 45.9 |
| GACCCCGAAAGGGCGTC ((((((....))).))) | -36.6 | 56.7 |
| GACCCCGGAAACGGGACC (..((((....))))..) | -8.3 | 28.1 |
| GACCCGCGAAAGCGTGTC (((.(((....))).))) | -24 | 52.6 |
| GACCCGGGAAACCGGATC ((.((((....)))).)) | -16.3 | 43.2 |
| GACCCTACGAAAGTAGTC (((..(((....)))))) | -11.3 | 28 |
| GACCCTGGAAACAGGATC ((.((((....)))).)) | -21.8 | 37.6 |
| GACCGAACGAAAGTTGTC (((..(((....)))))) | -17 | 29.5 |
| GACCGACGAAAGTCGTC (((.(((....)))))) | -10.6 | 45 |
| GACCGAGAAATCGGTC ((((((....)))))) | -34.4 | 59.6 |
| GACCGCGAAAGCGCGTC ((((((....))).))) | -21 | 63.1 |
| GACCGCGAAAGCGTCGTC ((((((....)))..))) | -13.5 | 53.1 |
| GACCGCGGAAACGCGGCC (.(((((....))))).) | -10.1 | 52.5 |

| Sequence | folding enthalpy [1] [kcal/mol] | Tm [2] [°C] |
| --- | --- | --- |
| GACCGGCGAAAGCCAGTC (((.(((....))).))) | -20.2 | 50.7 |
| GACCGGGGAAACCCGACC (..((((....))))..) | -11.4 | 30 |
| GACCGTCCGAAAGGAGTC (((..(((....)))))) | -11.8 | 28.6 |
| GACCGTGGAAACACGGCC (.(((((....))))).) | -13.2 | 50.9 |
| GACCTACGAAAGTATGTC (((.(((....))).))) | -33.4 | 41 |
| GACCTAGGAAACCAGGTC (((((.(....).))))) | -35.3 | 45 |
| GACCTAGGAAACTAGGTC (((((((....))))))) | -42 | 60.5 |
| GACCTGAAAAGGTC (((((....))))) | -27.9 | 59 |
| GACCTGCGAAAGCAGTC (((.(((....)))))) | -12.2 | 48.5 |
| GACCTGCGAAAGCATGTC (((.(((....))).))) | -28.4 | 49.9 |
| GACCTGGGAAACCAAGTC (((.(((....))).))) | -29.7 | 33.4 |
| GACGAACGAAAGTTTGTC (((.(((....))).))) | -43.7 | 54.2 |
| GACGAAGGAAACCTCGTC (((((.(....).))))) | -33 | 46 |
| GACGACGAAAGTCACGTC ((((((....)))..))) | -19.6 | 41.1 |
| GACGACGAAAGTCAGGTC ((((((....)))..))) | -19.9 | 44.3 |
| GACGACGAAAGTCGTGTC ((((((....)))..))) | -10.5 | 59.9 |
| GACGACGGAAACACCGTC ((((..(....)..)))) | -13.2 | 38.2 |
| GACGACGGAAACATCGTC (((((.(....).))))) | -34.2 | 45.7 |
| GACGATGGAAACATCGTC (((((((....))))))) | -41.7 | 67.9 |
| GACGCAACGAAAGTTGTC (((..(((....)))))) | -10 | 34.1 |
| GACGCACGAAAGTGTGTC (((.(((....))).))) | -45.6 | 61.8 |
| GACGCAGAAATGCGTC ((((((....)))))) | -35.9 | 68.5 |
| GACGCAGGAAACTGTGTC (((.(((....))).))) | -39.8 | 52.5 |

| Sequence | folding enthalpy [1] [kcal/mol] | Tm [2] [°C] |
| --- | --- | --- |
| GACGCCCCGAAAGGGGTC (((..(((....)))))) | -7.73 | 40.2 |
| GACGCCGAAAGGCATGTC ((((((....)))..))) | -15.2 | 43.3 |
| GACGCCGAAAGGCCAGTC ((((((....)))..))) | -15 | 40.7 |
| GACGCCGAAAGGCGAGTC ((((((....)))..))) | -8.04 | 43.7 |
| GACGCCGGAAACGGTGTC (((.(((....))).))) | -45.9 | 63.9 |
| GACGCGGCGAAAGCCGTC (((..(((....)))))) | -5.1 | 32.6 |
| GACGCGGGAAACCGTGTC (((.(((....))).))) | -39.4 | 58.2 |
| GACGCTGGAAACAGCATC ((.((((....)))).)) | -12.7 | 41.3 |
| GACGGCGAAAGCCCAGTC ((((((....)))..))) | -13.1 | 41.8 |
| GACGGCGAAAGCCGAGTC ((((((....)))..))) | -8.09 | 45.8 |
| GACGGCGGAAACACCGCC (.(((.(....).))).) | -10.1 | 44.1 |
| GACGGCGGAAACGTCGTC ((((.((....)).)))) | -52.8 | 61.1 |
| GACGGGCGAAAGCCAGTC (((.(((....))).))) | -21.7 | 67.9 |
| GACGGGGGAAACCTCGTC ((((.((....)).)))) | -31.7 | 55.1 |
| GACGGTGAAAACCGTC ((((((....)))))) | -32.1 | 68.5 |
| GACGGTGGAAACGCCGTC (((((.(....).))))) | -37.7 | 62.9 |
| GACGTACGAAAGTAGGTC (((.(((....))).))) | -38.5 | 52.6 |
| GACGTACGAAAGTATGTC (((.(((....))).))) | -43.4 | 54.6 |
| GACGTAGAAATACGTC ((((((....)))))) | -38.5 | 55 |
| GACGTCCGAAAGGAGGTC (((.(((....))).))) | -30.9 | 58.3 |
| GACGTCGGAAACGATGTC (((.(((....))).))) | -52.2 | 54.7 |
| GACGTGCGAAAGCAGGTC (((.(((....))).))) | -36.2 | 62.4 |
| GACGTGGGAAACCACACC (..((((....))))..) | -11.9 | 25.5 |

| Sequence | folding enthalpy [1] [kcal/mol] | Tm [2] [°C] |
| --- | --- | --- |
| GACGTGGGAAACCACATC ((.((((....)))).)) | -17.4 | 34.5 |
| GACGTGGGAAACCATGTC (((.(((....))).))) | -42.7 | 51.4 |
| GACGTGGGAAACCGCGTC ((((.((....)).)))) | -43.8 | 61.5 |
| GACGTTGAAAAACGTC ((((((....)))))) | -33.9 | 60.1 |
| GACGTTGGAAACAACACC (..((((....))))..) | -9.55 | 25.2 |
| GACGTTGGAAACGATGTC (((.(.(....).).))) | -16.9 | 33.4 |
| GACTAACGAAAGTTCGTC (((.(((....))).))) | -30.5 | 42.5 |
| GACTAACGAAAGTTTGTC (((.(((....))).))) | -30.9 | 47 |
| GACTAAGAAATTAGTC ((((((....)))))) | -24.9 | 40.5 |
| GACTAAGCGAAAGCTGTC (((..(((....)))))) | -15 | 45 |
| GACTACCGAAAGGTCGTC (((.(((....))).))) | -39.4 | 48.6 |
| GACTACCGAAAGGTGGTC (((.(((....))).))) | -38.6 | 58.4 |
| GACTACGAAAGTAACGTC ((((((....)))..))) | -16 | 31.8 |
| GACTACGAAAGTACAGTC ((((((....)))..))) | -18.3 | 34 |
| GACTACGAAAGTACGGTC ((((((....)))..))) | -20.4 | 32 |
| GACTACGAAAGTATCGTC ((((((....)))..))) | -20.4 | 31.1 |
| GACTAGGGAAACCCAGTC ((((.((....)).)))) | -30.1 | 40.2 |
| GACTAGGGAAACCTGGTC (((.(((....))).))) | -35.7 | 46.7 |
| GACTAGGGAAACTTAGTC (((((.(....).))))) | -30.1 | 37.9 |
| GACTATGAAAATAGTC ((((((....)))))) | -32.8 | 49.5 |
| GACTATGCGAAAGCAGTC (((..(((....)))))) | -15.3 | 44 |
| GACTATGGAAACATGGTC (((.(((....))).))) | -35.5 | 45.4 |
